Test results published in ChEMBL document CHEMBL1255446, “Combinations of mutations in the connection domain of human immunodeficiency virus type 1 reverse transcriptase: assessing the impact on nucleoside and nonnucleoside reverse transcriptase inhibitor resistance” (2010).

The molecules below were run on Human immunodeficiency virus 1 (assay: Antiviral activity against HIV1 with RT connection domain G190A/N348Ib mutant transfected in HEK293 cells assessed as inhibition of viral replication relative to HIV1 NL4-3).
Type: functional
How it was run: (§1)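 Single-replication-cycle (PhenoSense) assay. Site-directed mutant RT pseudoviruses were made by cotransfecting 293 cells with RTV plasmid plus an amphotropic MLV Env plasmid, harvested at 48 h, and used to infect fresh 293 cells. Serial drug dilutions were added before infection. Luciferase was read ~72 h post-infection, % inhibition was computed, and EC50 was taken from the curves. Values are fold change versus NL4-3 reference run in the same experiment.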

Structure (SMILES)	fold change (FC)
CC(C)Nc1cccnc1N1CCN(C(=O)c2cc3cc(NS(C)(=O)=O)ccc3[nH]2)CC1 [DELAVIRDINE]	1.1
O=C1Nc2ccc(Cl)cc2[C@@](C#CC2CC2)(C(F)(F)F)O1 [EFAVIRENZ]	26

What follows are molecules tested on Human immunodeficiency virus 1 (assay: Antiviral activity against HIV1 with RT connection domain G190A/T369I mutant transfected in HEK293 cells assessed as inhibition of viral replication relative to HIV1 NL4-3).
Type: functional
How it was run: as §1

Structure (SMILES)	fold change (FC)
CC(C)Nc1cccnc1N1CCN(C(=O)c2cc3cc(NS(C)(=O)=O)ccc3[nH]2)CC1 [DELAVIRDINE]	1.2
O=C1Nc2ccc(Cl)cc2[C@@](C#CC2CC2)(C(F)(F)F)O1 [EFAVIRENZ]	33.7

What follows are molecules tested on Human immunodeficiency virus 1 (assay: Antiviral activity against HIV1 with RT connection domain G190A/T369I/N348I mutant transfected in HEK293 cells assessed as inhibition of viral replication relative to HIV1 NL4-3).
Type: functional
How it was run: as §1

Structure (SMILES)	fold change (FC)
CC(C)Nc1cccnc1N1CCN(C(=O)c2cc3cc(NS(C)(=O)=O)ccc3[nH]2)CC1 [DELAVIRDINE]	5.9
O=C1Nc2ccc(Cl)cc2[C@@](C#CC2CC2)(C(F)(F)F)O1 [EFAVIRENZ]	>700

Each molecule was assayed on Human immunodeficiency virus 1 (assay: Antiviral activity against HIV1 with RT connection domain G190S mutant transfected in HEK293 cells assessed as inhibition of viral replication relative to HIV1 NL4-3).
Type: functional
How it was run: as §1

Structure (SMILES)	fold change (FC)
CC(C)Nc1cccnc1N1CCN(C(=O)c2cc3cc(NS(C)(=O)=O)ccc3[nH]2)CC1 [DELAVIRDINE]	0.3
O=C1Nc2ccc(Cl)cc2[C@@](C#CC2CC2)(C(F)(F)F)O1 [EFAVIRENZ]	63

What follows are molecules tested on Human immunodeficiency virus 1 (assay: Antiviral activity against HIV1 with RT connection domain G190S/N348I mutant transfected in HEK293 cells assessed as inhibition of viral replication relative to HIV1 NL4-3).
Type: functional
How it was run: as §1

Structure (SMILES)	fold change (FC)
CC(C)Nc1cccnc1N1CCN(C(=O)c2cc3cc(NS(C)(=O)=O)ccc3[nH]2)CC1 [DELAVIRDINE]	0.9
O=C1Nc2ccc(Cl)cc2[C@@](C#CC2CC2)(C(F)(F)F)O1 [EFAVIRENZ]	>700

These molecules were tested on Human immunodeficiency virus 1 (assay: Antiviral activity against HIV1 with RT connection domain G190S/T369I mutant transfected in HEK293 cells assessed as inhibition of viral replication relative to HIV1 NL4-3).
Type: functional
How it was run: as §1

Structure (SMILES)	fold change (FC)
CC(C)Nc1cccnc1N1CCN(C(=O)c2cc3cc(NS(C)(=O)=O)ccc3[nH]2)CC1 [DELAVIRDINE]	0.6
O=C1Nc2ccc(Cl)cc2[C@@](C#CC2CC2)(C(F)(F)F)O1 [EFAVIRENZ]	>700

The molecules below were run on Human immunodeficiency virus 1 (assay: Antiviral activity against HIV1 with RT connection domain G190S/T369I/N348I mutant transfected in HEK293 cells assessed as inhibition of viral replication relative to HIV1 NL4-3).
Type: functional
How it was run: as §1

Structure (SMILES)	fold change (FC)
CC(C)Nc1cccnc1N1CCN(C(=O)c2cc3cc(NS(C)(=O)=O)ccc3[nH]2)CC1 [DELAVIRDINE]	6.9
O=C1Nc2ccc(Cl)cc2[C@@](C#CC2CC2)(C(F)(F)F)O1 [EFAVIRENZ]	>700

The molecules below were run on Human immunodeficiency virus 1 (assay: Antiviral activity against HIV1 with RT connection domain L100I mutant transfected in HEK293 cells assessed as inhibition of viral replication relative to HIV1 NL4-3).
Type: functional
How it was run: as §1

Structure (SMILES)	fold change (FC)
CC(C)Nc1cccnc1N1CCN(C(=O)c2cc3cc(NS(C)(=O)=O)ccc3[nH]2)CC1 [DELAVIRDINE]	34
O=C1Nc2ccc(Cl)cc2[C@@](C#CC2CC2)(C(F)(F)F)O1 [EFAVIRENZ]	9

Each molecule was assayed on Human immunodeficiency virus 1 (assay: Antiviral activity against HIV1 with RT connection domain L100I/N348I mutant transfected in HEK293 cells assessed as inhibition of viral replication relative to HIV1 NL4-3).
Type: functional
How it was run: as §1

Structure (SMILES)	fold change (FC)
CC(C)Nc1cccnc1N1CCN(C(=O)c2cc3cc(NS(C)(=O)=O)ccc3[nH]2)CC1 [DELAVIRDINE]	90.7
O=C1Nc2ccc(Cl)cc2[C@@](C#CC2CC2)(C(F)(F)F)O1 [EFAVIRENZ]	16

What follows are molecules tested on Human immunodeficiency virus 1 (assay: Antiviral activity against HIV1 with RT connection domain L100I/T369I mutant transfected in HEK293 cells assessed as inhibition of viral replication relative to HIV1 NL4-3).
Type: functional
How it was run: as §1

Structure (SMILES)	fold change (FC)
CC(C)Nc1cccnc1N1CCN(C(=O)c2cc3cc(NS(C)(=O)=O)ccc3[nH]2)CC1 [DELAVIRDINE]	49.7
O=C1Nc2ccc(Cl)cc2[C@@](C#CC2CC2)(C(F)(F)F)O1 [EFAVIRENZ]	13.6

What follows are molecules tested on Human immunodeficiency virus 1 (assay: Antiviral activity against HIV1 with RT connection domain L100I/T369I/N348I mutant transfected in HEK293 cells assessed as inhibition of viral replication relative to HIV1 NL4-3).
Type: functional
How it was run: as §1

Structure (SMILES)	fold change (FC)
CC(C)Nc1cccnc1N1CCN(C(=O)c2cc3cc(NS(C)(=O)=O)ccc3[nH]2)CC1 [DELAVIRDINE]	>250
O=C1Nc2ccc(Cl)cc2[C@@](C#CC2CC2)(C(F)(F)F)O1 [EFAVIRENZ]	137.7

These molecules were tested on Human immunodeficiency virus 1 (assay: Antiviral activity against HIV1 with RT connection domain T369I mutant transfected in HEK293 cells assessed as inhibition of viral replication relative to HIV1 NL4-3).
Type: functional
How it was run: as §1

Structure (SMILES)	fold change (FC)
CC(C)Nc1cccnc1N1CCN(C(=O)c2cc3cc(NS(C)(=O)=O)ccc3[nH]2)CC1 [DELAVIRDINE]	5.2
O=C1Nc2ccc(Cl)cc2[C@@](C#CC2CC2)(C(F)(F)F)O1 [EFAVIRENZ]	2.4

These molecules were tested on Human immunodeficiency virus 1 (assay: Antiviral activity against HIV1 with RT connection domain T369V mutant transfected in HEK293 cells assessed as inhibition of viral replication relative to HIV1 NL4-3).
Type: functional
How it was run: as §1

Structure (SMILES)	fold change (FC)
CC(C)Nc1cccnc1N1CCN(C(=O)c2cc3cc(NS(C)(=O)=O)ccc3[nH]2)CC1 [DELAVIRDINE]	5.5
O=C1Nc2ccc(Cl)cc2[C@@](C#CC2CC2)(C(F)(F)F)O1 [EFAVIRENZ]	3.1

These molecules were tested on Human immunodeficiency virus 1 (assay: Antiviral activity against HIV1 with RT connection domain N348I mutant transfected in HEK293 cells assessed as inhibition of viral replication relative to HIV1 NL4-3).
Type: functional
How it was run: as §1

Structure (SMILES)	fold change (FC)
CC(C)Nc1cccnc1N1CCN(C(=O)c2cc3cc(NS(C)(=O)=O)ccc3[nH]2)CC1 [DELAVIRDINE]	3.4
O=C1Nc2ccc(Cl)cc2[C@@](C#CC2CC2)(C(F)(F)F)O1 [EFAVIRENZ]	1.9

The molecules below were run on Human immunodeficiency virus 1 (assay: Antiviral activity against HIV1 with RT connection domain T369I/N348I mutant transfected in HEK293 cells assessed as inhibition of viral replication relative to HIV1 NL4-3).
Type: functional
How it was run: as §1

Structure (SMILES)	fold change (FC)
CC(C)Nc1cccnc1N1CCN(C(=O)c2cc3cc(NS(C)(=O)=O)ccc3[nH]2)CC1 [DELAVIRDINE]	29.8
O=C1Nc2ccc(Cl)cc2[C@@](C#CC2CC2)(C(F)(F)F)O1 [EFAVIRENZ]	8.1

What follows are molecules tested on Human immunodeficiency virus 1 (assay: Antiviral activity against HIV1 with RT connection domain K103N mutant transfected in HEK293 cells assessed as inhibition of viral replication relative to HIV1 NL4-3).
Type: functional
How it was run: as §1

Structure (SMILES)	fold change (FC)
CC(C)Nc1cccnc1N1CCN(C(=O)c2cc3cc(NS(C)(=O)=O)ccc3[nH]2)CC1 [DELAVIRDINE]	75.7
O=C1Nc2ccc(Cl)cc2[C@@](C#CC2CC2)(C(F)(F)F)O1 [EFAVIRENZ]	21.3

Each molecule was assayed on Human immunodeficiency virus 1 (assay: Antiviral activity against HIV1 with RT connection domain K103N/N348I mutant transfected in HEK293 cells assessed as inhibition of viral replication relative to HIV1 NL4-3).
Type: functional
How it was run: as §1

Structure (SMILES)	fold change (FC)
CC(C)Nc1cccnc1N1CCN(C(=O)c2cc3cc(NS(C)(=O)=O)ccc3[nH]2)CC1 [DELAVIRDINE]	>250
O=C1Nc2ccc(Cl)cc2[C@@](C#CC2CC2)(C(F)(F)F)O1 [EFAVIRENZ]	115

These molecules were tested on Human immunodeficiency virus 1 (assay: Antiviral activity against HIV1 with RT connection domain K103N/T369I mutant transfected in HEK293 cells assessed as inhibition of viral replication relative to HIV1 NL4-3).
Type: functional
How it was run: as §1

Structure (SMILES)	fold change (FC)
CC(C)Nc1cccnc1N1CCN(C(=O)c2cc3cc(NS(C)(=O)=O)ccc3[nH]2)CC1 [DELAVIRDINE]	>250
O=C1Nc2ccc(Cl)cc2[C@@](C#CC2CC2)(C(F)(F)F)O1 [EFAVIRENZ]	164.1

These molecules were tested on Human immunodeficiency virus 1 (assay: Antiviral activity against HIV1 with RT connection domain K103N/T369I/N348I mutant transfected in HEK293 cells assessed as inhibition of viral replication relative to HIV1 NL4-3).
Type: functional
How it was run: as §1

Structure (SMILES)	fold change (FC)
CC(C)Nc1cccnc1N1CCN(C(=O)c2cc3cc(NS(C)(=O)=O)ccc3[nH]2)CC1 [DELAVIRDINE]	>250
O=C1Nc2ccc(Cl)cc2[C@@](C#CC2CC2)(C(F)(F)F)O1 [EFAVIRENZ]	>700

What follows are molecules tested on Human immunodeficiency virus 1 (assay: Antiviral activity against HIV1 with RT connection domain Y181C mutant transfected in HEK293 cells assessed as inhibition of viral replication relative to HIV1 NL4-3).
Type: functional
How it was run: as §1

Structure (SMILES)	fold change (FC)
CC(C)Nc1cccnc1N1CCN(C(=O)c2cc3cc(NS(C)(=O)=O)ccc3[nH]2)CC1 [DELAVIRDINE]	44.7
O=C1Nc2ccc(Cl)cc2[C@@](C#CC2CC2)(C(F)(F)F)O1 [EFAVIRENZ]	1.7

What follows are molecules tested on Human immunodeficiency virus 1 (assay: Antiviral activity against HIV1 with RT connection domain Y181C/N348I mutant transfected in HEK293 cells assessed as inhibition of viral replication relative to HIV1 NL4-3).
Type: functional
How it was run: as §1

Structure (SMILES)	fold change (FC)
CC(C)Nc1cccnc1N1CCN(C(=O)c2cc3cc(NS(C)(=O)=O)ccc3[nH]2)CC1 [DELAVIRDINE]	>250
O=C1Nc2ccc(Cl)cc2[C@@](C#CC2CC2)(C(F)(F)F)O1 [EFAVIRENZ]	3.2

Each molecule was assayed on Human immunodeficiency virus 1 (assay: Antiviral activity against HIV1 with RT connection domain Y181C/T369I mutant transfected in HEK293 cells assessed as inhibition of viral replication relative to HIV1 NL4-3).
Type: functional
How it was run: as §1

Structure (SMILES)	fold change (FC)
CC(C)Nc1cccnc1N1CCN(C(=O)c2cc3cc(NS(C)(=O)=O)ccc3[nH]2)CC1 [DELAVIRDINE]	>250
O=C1Nc2ccc(Cl)cc2[C@@](C#CC2CC2)(C(F)(F)F)O1 [EFAVIRENZ]	4

These molecules were tested on Human immunodeficiency virus 1 (assay: Antiviral activity against HIV1 with RT connection domain Y181C/T369I/N348I mutant transfected in HEK293 cells assessed as inhibition of viral replication relative to HIV1 NL4-3).
Type: functional
How it was run: as §1

Structure (SMILES)	fold change (FC)
CC(C)Nc1cccnc1N1CCN(C(=O)c2cc3cc(NS(C)(=O)=O)ccc3[nH]2)CC1 [DELAVIRDINE]	>250
O=C1Nc2ccc(Cl)cc2[C@@](C#CC2CC2)(C(F)(F)F)O1 [EFAVIRENZ]	17

What follows are molecules tested on Human immunodeficiency virus 1 (assay: Antiviral activity against HIV1 with RT connection domain G190A mutant transfected in HEK293 cells assessed as inhibition of viral replication relative to HIV1 NL4-3).
Type: functional
How it was run: as §1

Structure (SMILES)	fold change (FC)
CC(C)Nc1cccnc1N1CCN(C(=O)c2cc3cc(NS(C)(=O)=O)ccc3[nH]2)CC1 [DELAVIRDINE]	0.3
O=C1Nc2ccc(Cl)cc2[C@@](C#CC2CC2)(C(F)(F)F)O1 [EFAVIRENZ]	5.2
